Data on four molecules can be found in publication PMC7591136 (ACS biomaterials science & engineering, 2019).

A short description of data set [1]: pKa determination by UV–vis titration. It counts as physicochemical. As to conditions: neutral pH.
A short description of data set [2]: Partition coefficients, 1-octanol / PBS pH 7.4, shake flask. It is filed as physicochemical. Conditions: 1-octanol / PBS pH 7.4, 20 °C. Put shortly: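 Shake-flask (OECD) partitioning between 1-octanol and PBS pH 7.4 at 20 °C, run in triplicate with three different organic:aqueous volume ratios. Analyte was kept below 2.0 mM in each phase. Phases were separated by centrifugation and quantified by C-18 reverse-phase HPLC (35 °C, UV 300 nm) against 8-point standard curves (0.005–1.000 mg/mL). For the ionizable parent drug, the value is a distribution coefficient.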

The next data set relates to HIV-1 BaL. It counts as cell-based. As to conditions: Human immunodeficiency virus 1, BAL, TZM-bl, 48 h.
For data set [3] the following is noted: cited from earlier work.

Converted amounts (≈) assume the structure as drawn.

Usually IC50 stands for the point on the concentration scale where inhibition reaches its midpoint. A low value points to higher potency. A word on the aqueous solubility: it is the concentration that dissolves in the medium under given conditions. `Cc1nnc(C(=O)NC(C)(C)c2nc(C(=O)NCc3ccc(F)cc3)c(O)c(=O)n2C)o1` [RAL, raltegravir] showed an ionized fraction in data set [1] greater than 85%. The “apparent POW (distribution coefficient)” value in data set [2] is listed as 2.0. The molecule also yielded an IC50 in the data set with HIV-1 BaL of 4.5 ± 0.5 nM. Further, in data set [3] (neutral form), the aqueous solubility was 1300 µg/mL (≈ 2930 µM).
Take `Cc1cc(C)c(Nc2ccnc(Nc3ccc(C#N)cc3)n2)c(C)c1` [dapivirine]: the reported aqueous solubility in data set [3] was less than 10 µg/mL.
For the molecule `O=C1Nc2ccc(Cl)cc2[C@@](C#CC2CC2)(C(F)(F)F)O1` [efavirenz], in data set [3], the reported aqueous solubility is less than 10 µg/mL.
For `Cc1cccc(C)c1OCC(=O)N[C@@H](Cc1ccccc1)[C@@H](O)C[C@H](Cc1ccccc1)NC(=O)[C@H](C(C)C)N1CCCNC1=O` [liponavir], in data set [3], the reported aqueous solubility is less than 10 µg/mL.
